Most compounds without a hit are left out; they make up all but 1.8% or so of the library.
CHRM5 agonist = CHRM5 agonism in calcium assay; P08912; CHO-K1 hM5 cells, Fluo-8 calcium fluorescence; 0% DMSO wells, 100% maximal acetylcholine response; 360,000 tested, 0.19% active; activation, % at 3 µM;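 active = activation above the run's mean over test compounds plus 3 SD, cut at about 23% in these data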;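 also: signal is peak over basal fluorescence ratio across the kinetic read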
Target sequence (P08912 whole entry, looked up): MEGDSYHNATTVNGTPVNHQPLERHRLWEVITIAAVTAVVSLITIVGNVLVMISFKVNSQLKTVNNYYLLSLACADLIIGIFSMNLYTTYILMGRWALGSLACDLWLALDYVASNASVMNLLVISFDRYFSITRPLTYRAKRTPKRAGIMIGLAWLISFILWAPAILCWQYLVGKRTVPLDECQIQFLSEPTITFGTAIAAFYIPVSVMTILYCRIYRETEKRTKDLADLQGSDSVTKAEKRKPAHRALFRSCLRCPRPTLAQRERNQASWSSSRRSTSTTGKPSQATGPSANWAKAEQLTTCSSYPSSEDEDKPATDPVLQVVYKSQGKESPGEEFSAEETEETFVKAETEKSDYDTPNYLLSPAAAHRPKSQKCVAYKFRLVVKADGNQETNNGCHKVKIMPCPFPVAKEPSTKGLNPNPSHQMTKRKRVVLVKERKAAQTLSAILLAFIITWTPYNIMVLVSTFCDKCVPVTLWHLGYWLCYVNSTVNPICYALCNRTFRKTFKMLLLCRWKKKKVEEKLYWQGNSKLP
M5 antag = CHRM5 antagonism in calcium assay | P08912 | CHO-hM5 cells, Fluo-8 calcium fluorescence, ACh EC80 | inhibition, % at 3 µM | 360,000 tested, 0.59% active;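 active = inhibition above a per-plate cutoff, the mean of that plate's test compounds plus 3 SD, cut at about 27% in these data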;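 also: 0% = acetylcholine EC80 with DMSO and 100% = DMSO without agonist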
CHRM4 antagonist = CHRM4 antagonism in calcium assay; CHO-hM4 cells, ACh EC80, Fluo-8 calcium fluorescence; 360,000 tested, 0.73% active; inhibition, % at 3 µM;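 active = inhibition above its plate's cutoff, the mean inhibition of sample wells plus 3 SD, cut at about 27% in these data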;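 also: 0% = acetylcholine EC80 with DMSO and 100% = DMSO without agonist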
CHRM4 agonist = agonists of human muscarinic M4 receptor (CHRM4). P08173. CHO-K1 hM4/Gqi5, Fluo-8 calcium fluorescence; vehicle 0%, full acetylcholine response 100%. activation, % at 3 µM. 360,000 tested, 0.14% active;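 active = activation above the run mean over all test wells plus 3 SD, cut at about 32% in these data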;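 also: peak over basal fluorescence ratio per well then scaled between controls; 0% = DMSO wells and 100% = acetylcholine at EC100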
CHRM4 PAM = positive allosteric modulators of human muscarinic M4 receptor. CHO-K1 hM4/Gqi5, Fluo-8 calcium fluorescence, ACh EC20; 0% = ACh EC20, 100% = maximal ACh. activation, % at 3 µM. 360,000 tested, 0.4% active. P08173;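 active = activation above its plate's cutoff, the mean activation of sample wells plus 3 SD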
M5 PAM = positive allosteric modulators of human muscarinic M5 receptor | 360,000 tested, 0.3% active | activation, % at 3 µM | CHO-K1 hM5, Fluo-8 calcium, ACh EC20 PAM; 0% = ACh EC20, 100% = ACh EC100 | P08912;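 active = activation above the run cutoff, the mean activation of all test compounds plus 3 SD, cut at about 18% in these data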
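Probe or stimulus: acetylcholine, EC20 level; Assay system: human M5 receptor in CHO-K1 cells; Schedule: compound preincubation 140 s before EC20 acetylcholine addition; Technique: intracellular calcium via Fluo-8 fluorescence; Dosing: single-point, 3 µM nominal; Read-out basis: percent activation from peak-over-basal fluorescence ratio, scaled EC20-to-EC100 acetylcholine; Repeats: one well per compound, no replicates.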
* marks the source's active call; other numbers are inactive results.

SMILES | CHRM5 agonist | M5 antag | CHRM4 antagonist | CHRM4 agonist | CHRM4 PAM | M5 PAM
CC1CCC(C(C)C)C(OCC(O)C[N+]2(C)CCCCC2)C1 (configuration not stated) | -13.2 | 4.2 | 8.6 | 0.7 | -19.0 | -13.8
NCCCC(=O)N1c2ccccc2Sc2ccc(Cl)cc21 | -11.4 | 76.5* | 63.8* | 2.5 | -19.3 | -23.0
CCCCCCCCOc1ccc(C(=O)O)cc1 | 1.4 | 4.3 | 1.6 | 1.6 | 22.0* | 6.0
COc1ccc(CN2CCN(C(=O)CC(C)C)CC2)cc1OC | -1.4 | 0.8 | -0.1 | 0.6 | 5.5 | 1.5
O=C1CCCN1CCCNCC(=O)N1c2ccccc2Sc2ccccc21 | -12.1 | 35.4* | 52.0* | -0.3 | -17.9 | -26.0
COc1ccc(-c2csc3nc(C)n(-n4cccc4)c(=O)c23)cc1 | -3.3 | -3.8 | -1.5 | -2.8 | 3.4 | 9.9
CC(C)n1nnnc1C1c2ccccc2C(=O)N1Cc1ccccc1 (configuration not stated) | -2.7 | 7.0 | 1.3 | -0.5 | 8.0 | 1.5
Cc1ccc2c(c1)[C@H]1[C@H](CO2)[C@H](c2ccccc2)[C@]2(C)C(=O)N(Cc3ccc(F)cc3)CC(=O)N12 | 24.4* | 13.0 | 16.4 | 12.0 | -8.0 | -3.4
CC1Cc2cc(S(=O)(=O)N3CCC(C(=O)N4CCN(c5ccccc5F)CC4)CC3)ccc2N1C(=O)C1CC1 (configuration not stated) | 1.8 | 29.8* | 37.2* | 14.9 | -11.4 | -10.6
COc1cccc(CNc2ccc(F)c([N+](=O)[O-])c2)c1O | 1.2 | 13.4 | 68.3* | 6.6 | -6.6 | -8.1
O=C1c2cccc3c(N4CCCCC4)ccc(c23)C(=O)N1c1ccc(O)cc1 | 21.5 | 18.0 | 4.1 | 11.4 | 0.6 | -9.1
Cc1ccc(NS(=O)(=O)c2c(C)[nH]c(C)c2C(=O)N2CCCC2)cc1Cl | 7.0 | 8.3 | -1.8 | 3.6 | 9.4 | 32.2*
O=C(Nc1nc(-c2ccccc2)cs1)c1ccco1 | 10.7 | -8.0 | 6.9 | 0.2 | -5.0 | -0.9
CCCCNC(=O)C1(C)CCN1C(=O)c1cccc(OC(C)=O)c1C (configuration not stated) | 0.4 | 5.7 | -5.5 | 0.6 | -6.4 | -4.2
CCCN1C2=C(C(=O)CC(C)(C)C2)C(c2ccc(F)cc2)C2=C1c1ccccc1C2=O (configuration not stated) | -0.1 | -4.5 | -3.7 | -1.1 | 30.3* | 11.0
Clc1ccc(OCc2nc(-c3ccccn3)no2)c(Br)c1 | -0.7 | 0.9 | -12.0 | 0.1 | -8.0 | -9.3
COC(=O)c1ccc(Oc2ccc3nnc(C)n3n2)cc1 | 2.5 | -0.8 | 6.8 | 0.1 | 12.0 | 5.2
COc1ccc(S(=O)(=O)n2nc(OC(=O)c3ccco3)cc2N)cc1 | -8.1 | 2.6 | -0.9 | 1.3 | 17.7* | 15.8
O=C(O)c1ccccc1COc1ccccc1Cl | 0.3 | 5.1 | -0.9 | -0.4 | 0.2 | 1.1
CCO[C@H]1OC(C(=O)NCc2nc3ccccc3[nH]2)=C[C@@H](C2CC2)[C@@H]1CCCO | 1.1 | 2.4 | -7.6 | 0.9 | 23.8* | 10.7
CSc1ncnc2c1ncn2CCCNCC(c1ccccc1)c1ccccc1 | -2.8 | -2.8 | -6.7 | 3.6 | -1.1 | -1.1
Cc1nc2scc(-c3ccc(C(C)(C)C)cc3)c2c(=O)n1N | 4.1 | 33.4* | 9.1 | 15.2 | -14.7 | -19.4
Nc1c(C(=O)c2ccc(Cl)cc2)sc2nsc(SCCN3CCOCC3)c12 | 9.1 | 6.1 | 0.9 | 3.7 | -2.6 | -7.1
COC(=O)C1=C(C)NC(C)=C(C(=O)OCCN(C)Cc2ccccc2)C1c1cccc([N+](=O)[O-])c1 (configuration not stated) | 3.1 | 17.4 | 34.9* | 16.7 | -17.8 | -19.2
O=C(Nc1ccncc1)c1ccc(-c2ccccc2)cc1 | 5.1 | 33.5* | 19.6 | 14.4 | -12.1 | -28.7
COc1ccc(/C=C/C(=O)OCC(=O)N2c3ccccc3CC2C)c(OC)c1 (configuration not stated) | -0.4 | 1.0 | 6.7 | -0.1 | 2.1 | 3.3
